For one compound, Activity, Time and ED50 results are on record in ChEMBL document CHEMBL1156246 (J Med Chem, 2009).

For data set [1], the system named is Rattus norvegicus. The experiment in a line: Toxicity in Sprague-Dawley rat assessed as occurrence of ataxia at 300 mg/kg, po. It counts as organism-based. Also noted: dose 300 mg/kg, route oral. The settings on record: in vivo.
Data set [2] has as its system Mus musculus. Kind of data set: Anticonvulsant activity in ip dosed albino mouse assessed as protection against subcutaneous metrazole-induced seizures. The class given is functional, organism-based. In outline: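 Male albino Carworth Farms No. 1 mice, dosed intraperitoneally; subcutaneous metrazol seizure model run by previously reported methods under the NIH Anticonvulsant Screening Program; protection against seizures scored.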

In data set [3] the test system is Rattus norvegicus. The experiment in a line: Anticonvulsant activity in po dosed Sprague-Dawley rat assessed as protection against subcutaneous metrazole-induced seizures. The class given is functional, organism-based. In outline:
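Male albino Sprague-Dawley rats, oral dosing; subcutaneous metrazol seizure test by previously reported methods within the NIH Anticonvulsant Screening Program.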

The subject of data set [4] is Mus musculus. Kind of data set: Neurotoxicity in ip dosed albino mouse assessed as time of peak effect by rotarod test. As to conditions: in vivo. The class given is toxicity, organism-based. For orientation: In the rotarod test animals must keep their balance on a rotating rod.
Data set [5] relates to Mus musculus. The experiment in a line: Anticonvulsant activity against maximal electroshock-induced seizures in ip dosed albino mouse assessed as time of peak effect. It counts as functional. For orientation: The maximal electroshock test induces tonic seizures with an electrical stimulus.
Data set [6] has as its system Rattus norvegicus. Kind of data set: Anticonvulsant activity in po dosed Sprague-Dawley rat assessed as protection against maximal electroshock-induced seizures. It counts as functional. In outline: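 Male rodents screened through the NIH Anticonvulsant Screening Program: albino Carworth Farms No. 1 mice given compound ip, albino Sprague-Dawley rats given compound po. Maximal electroshock test: tonic hindlimb seizures were induced by corneal electrical stimulation. ED50 is given in mg/kg.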

Data set [7] relates to Rattus norvegicus. Kind of data set: Anticonvulsant activity against maximal electroshock-induced seizures in po dosed Sprague-Dawley rat assessed as time of peak effect. The class given is functional.

Calls of active or inactive are those of the source. No cut-off for these calls is given here. Bounds are passed on as bounds.

Take `O=C1NC(=O)C(c2ccccc2)(c2ccccc2)N1` [PHENYTOIN]: the Activity result in data set [1] was “Non-toxic”. The result in data set [2] and in data set [3] was inactive. The Time worked out at 2 h in data set [4], 2 h in data set [5] and 4 h in data set [7]. Also, the ED50 (in general, the dose at which the effect has come halfway, by size or by number of responders) in data set [6] is above 30 mg/kg.
